Assay results published in PubChem BioAssay AID488973 (NMMLSC, 2010).
The source made the active and inactive calls.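 Rule for the calls: active = toxic dose over ten times the dose restoring drug killing, with toxic dose under 15 µM; inactive = the rest.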

Test system: Jurkat/DNR viability with daunorubicin, trypan blue, 7 d
Test: chemoreversal in ABCB1 cells, dose response, ABC transporter inhibitor project, paired ABCG2 counter-screen, SAR hit validation (AID 488973)
Conditions: for CC50: measured here: toxicity without chemotherapeutic (TD50)
Summary of the method: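 assay system = ABCB1-expressing drug-resistant Jurkat/DNR cells | input = 100,000 cells per mL | probe or stimulus = fixed daunorubicin | dosing = test compound dose series from 0.1 to 100 µM | schedule = 7-day exposure of cells to test compound | signal = trypan blue cell counts | evaluation = chemo-reversal 50% concentration (CR50) set against 50% toxic dose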

SMILES | EC50 | CC50 [µM]
COc1cccc(C(=O)N2CCN(c3cc(-c4ccccc4)nc4cc(-c5cccc(Cl)c5)nn34)CC2)c1 | 0.35 µM | > 100
COc1ccccc1-c1cc2nc(-c3ccccc3)cc(N3CCN(C(=O)c4ccoc4)CC3)n2n1 | 0.45 µM (inactive) | 4.37
COc1cccc(-c2cc3nc(C)c(C)c(N4CCN(C(=O)c5ccoc5)CC4)n3n2)c1 | 0.82 µM | > 100
Cc1nc2cc(-c3cccc(Cl)c3)nn2c(N2CCN(C(=O)c3ccco3)CC2)c1C | 1.58 µM | > 100
Cc1nc2cc(-c3ccc4c(c3)OCO4)nn2c(N2CCN(C(=O)c3ccoc3)CC2)c1C | 0.13 µM | > 100
Cc1nc2ncnn2c(N2CCN(C(=O)c3ccco3)CC2)c1Cc1ccccc1 | 12.3 µM (inactive) | > 100
O=C(c1ccncc1)N1CCN(c2cc(-c3ccccc3)nc3cc(-c4cccc(Cl)c4)nn23)CC1 | 0.25 µM (inactive) | 10.9
O=C(c1ccoc1)N1CCN(c2cc(-c3cccnc3)nc3cc(-c4cccc(Cl)c4)nn23)CC1 | 0.2 µM (inactive) | 5.33
O=C(c1ccoc1)N1CCN(c2cc(-c3ccco3)nc3cc(-c4cccc(Cl)c4)nn23)CC1 | 0.53 µM (inactive) | 8.53
O=C(c1ccoc1)N1CCN(c2cc(-c3ccncc3)nc3cc(-c4cccc(Cl)c4)nn23)CC1 | 0.6 µM (inactive) | 13.5
COc1ccc(-c2cc3nc(-c4ccccc4)cc(N4CCN(C(=O)c5ccsc5)CC4)n3n2)cc1 | 0.14 µM (inactive) | 4.9
O=C(c1ccco1)N1CCN(c2cc(Cc3ccccc3)nc3cc(-c4cccc(Cl)c4)nn23)CC1 | 1.41 µM (inactive) | 8.47
O=C(c1ccco1)N1CCN(c2cc(-c3ccccc3)nc3cc(-c4cccc(F)c4)nn23)CC1 | 0.58 µM (inactive) | 2.16
COc1cccc(-c2cc(N3CCN(C(=O)c4ccoc4)CC3)n3nc(-c4cccc(OC)c4)cc3n2)c1 | 0.03 µM (inactive) | 7.93
COc1cccc(-c2cc3nc(-c4ccco4)cc(N4CCN(C(=O)c5ccoc5)CC4)n3n2)c1 | 0.47 µM (inactive) | 5.52
COc1cccc(-c2cc3nc(C)c(C)c(N4CCN(Cc5ccco5)CC4)n3n2)c1 | 0.02 µM | > 100
O=C(c1ccco1)N1CCN(c2cc(-c3ccccc3)nc3cc(-c4cccc(Cl)c4)nn23)CC1 | 0.7 µM (inactive) | 3.18
CC(=O)N1CCN(c2c(C)c(C)nc3cc(-c4cccc(F)c4)nn23)CC1 | 19.8 µM (inactive) | > 100
Cc1nc2cc(-c3cccc(Cl)c3)nn2c(N2CCN(C(=O)c3ccsc3)CC2)c1C | 1.13 µM (inactive) | 10.1

SMILES | EC50 | CC50 [µM]
Cc1ccc(-c2cc3nc(-c4ccccc4)cc(N4CCN(C(=O)c5ccoc5)CC4)n3n2)cc1 | 0.29 µM (inactive) | 5.77
O=C(C1CCCO1)N1CCN(c2c3c(nc4cc(-c5cccc(F)c5)nn24)CCCC3)CC1 (centres undefined) | 3.58 µM (inactive) | 12.3
O=C(c1ccco1)N1CCN(c2c3c(nc4cc(-c5cccc(F)c5)nn24)CCCC3)CC1 | 2.94 µM (inactive) | 5.32
O=C(c1ccoc1)N1CCN(c2cc(-c3ccco3)nc3cc(-c4ccccc4)nn23)CC1 | 0.55 µM (inactive) | 5.52
O=C(c1cccnc1)N1CCN(c2cc(-c3ccccc3)nc3cc(-c4cccc(Cl)c4)nn23)CC1 | 0.17 µM (inactive) | 4.72
Cc1cc(N2CCN(C(=O)c3ccco3)CC2)n2nc(-c3ccc(F)cc3)cc2n1 | 5.33 µM (inactive) | 4.2
COc1ccc(-c2cc3nc(C)c(C)c(N4CCN(C(C)=O)CC4)n3n2)cc1 | 6 µM | 105
O=C(Cc1ccccc1)N1CCN(c2cc(-c3ccccc3)nc3cc(-c4cccc(Cl)c4)nn23)CC1 | 0.51 µM | 17.8
Cc1cc(N2CCN(C(=O)c3ccco3)CC2)n2nc(-c3ccccc3)nc2n1 | 4.92 µM (inactive) | 11.8
Cc1nc2cc(-c3ccc(F)cc3)nn2c(N2CCN(C(=O)c3ccco3)CC2)c1C | 1.82 µM (inactive) | 5.33
COc1cc(OC)cc(-c2cc3nc(C)c(C)c(N4CCN(C(=O)c5ccoc5)CC4)n3n2)c1 | 0.1 µM (inactive) | 9.52
O=C(c1ccoc1)N1CCN(c2cc(-c3ccccc3)nc3cc(-c4ccncc4)nn23)CC1 | 1.52 µM (inactive) | 9.52
COc1ccc(-c2cc3nc(-c4ccccc4)cc(N4CCN(C(=O)c5ccccc5)CC4)n3n2)cc1 | 0.19 µM | 16.9
Cc1cc(N2CCN(C(=O)c3ccco3)CC2)n2nc(C)c(-c3ccccc3)c2n1 | 3.58 µM (inactive) | 3.31
COc1ccc(-c2cc3nc(-c4ccccc4)cc(N4CCN(C(=O)c5ccoc5)CC4)n3n2)cc1 | 0.23 µM (inactive) | 5.54
COc1ccc(-c2[nH]nc3nc(N4CCN(C(=O)c5ccoc5)CC4)cc(C(F)(F)F)c23)cc1 | 0.33 µM (inactive) | 0.455
COc1ccc(-c2cc3nc(C)c(C)c(N4CCN(C(=O)c5ccco5)CC4)n3n2)cc1 | 0.53 µM | > 100
Cc1nc2cc(-c3cccc(Cl)c3)nn2c(N2CCN(C(=O)c3ccoc3)CC2)c1C | 0.51 µM (inactive) | 5.33
